Only some compounds are listed: those with a hit (about 2.7% of all), similar ones and a draw of the others.
PLK1 kinase inh – blocks human PLK1 kinase activity; inhibition, % at 10 µM; 97,000 tested, 0.53% active; recombinant PLK1 kinase, TR-FRET peptide phosphorylation; AID 619; P53350;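 active = inhibition of 50% or more in the single-concentration screen; inactive = inhibition below 50%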;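 also: 0% = DMSO max control and 100% = H-89 dihydrochloride min control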
Rev-RRE block – HIV Rev-RRE protein-RNA interaction inhibition. P05866. Rev peptide-RRE RNA binding, FRET. inhibition, % at 8 µM. 97,000 tested, 0.79% active;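 active = inhibition above the screen-wide mean plus 3 SD, cut at about 35% in these data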;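 also: 0% = median DMSO wells and 100% = median Neomycin B control wells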
Target sequence (P05866 whole entry, looked up): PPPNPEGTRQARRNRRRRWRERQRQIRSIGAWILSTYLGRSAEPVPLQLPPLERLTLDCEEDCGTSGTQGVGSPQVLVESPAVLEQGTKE
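Probe or stimulus: fluorescein-Rev peptide as binding partner; assay system: Cy5-tagged RRE RNA duplex with fluorescein-tagged Rev peptide; timing: 5 min compound–RNA preincubation, then 15 min with peptide, 25 °C; medium: HEPES pH 7.5 buffer with KCl, MgCl2, NaCl and EDTA; signal: fluorescein-to-Cy5 FRET, 480 nm excitation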
PTPN22 act – LYP (human) phosphatase activation; Q9Y2R2; recombinant LYP, DiFMUP fluorescence; 0 = plate median, 100 = signal doubled; activation, % at 2 µM; 96,000 tested, 0.11% active; AID 697;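 active = activation at 2 µM above a set limit, the mean plus 5 SD, cut at about 37% in these data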
PLAP activator – activators of human placental alkaline phosphatase; purified PLAP enzyme, luminescent substrate read-out; stronger effect = higher value; activation fold at 20 µM; 96,000 tested, 1.2% active; AID 696; in the data active = activation fold above about 2
Target sequence (P05187 whole entry, looked up): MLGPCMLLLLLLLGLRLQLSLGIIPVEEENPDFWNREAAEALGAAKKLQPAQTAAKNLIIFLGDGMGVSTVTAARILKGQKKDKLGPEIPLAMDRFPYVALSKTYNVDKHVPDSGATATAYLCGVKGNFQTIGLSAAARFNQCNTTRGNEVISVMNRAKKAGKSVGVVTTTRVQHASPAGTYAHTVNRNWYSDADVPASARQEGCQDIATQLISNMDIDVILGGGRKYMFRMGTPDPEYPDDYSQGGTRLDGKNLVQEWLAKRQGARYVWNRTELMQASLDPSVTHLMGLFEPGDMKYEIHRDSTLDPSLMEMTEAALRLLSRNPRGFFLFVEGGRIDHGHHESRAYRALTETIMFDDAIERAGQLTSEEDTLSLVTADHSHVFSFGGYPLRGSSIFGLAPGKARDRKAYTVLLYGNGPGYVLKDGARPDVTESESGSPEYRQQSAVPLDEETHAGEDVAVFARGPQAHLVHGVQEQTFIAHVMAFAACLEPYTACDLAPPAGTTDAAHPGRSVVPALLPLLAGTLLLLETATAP
PTPN22 inh 2 – inhibitors of human LYP (PTPN22) phosphatase; recombinant LYP catalytic domain, DiFMUP fluorescence; 96,000 tested, 0.21% active; AID 640; Q9Y2R2; inhibition, % at 2 µM;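 active = inhibition at 2 µM at or above a set limit, the screen mean plus 3 SD, cut at about 24% in these data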;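 also: 0% = DMSO with enzyme and 100% = enzyme fully blocked by orthovanadate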
PLK1 PBD inh – Plk1 (human) PBD binding inhibition. 97,000 tested, 0.13% active. Plk1 PBD phosphopeptide binding, fluorescence polarization. P53350. inhibition, %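 (tested at about 20 µM)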; in the data active = inhibition above about 34%, passing the limit was not always enough
PLK1 confirm – confirmation of human PLK1 kinase inhibitors. 210 tested, 20% active. shares compounds with PLK1 kinase inh. recombinant PLK1 kinase, TR-FRET peptide phosphorylation. inhibition, % at 10 µM;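 active = inhibition at or above 50% in each of two repeat confirmation tests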;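 also: 0% = DMSO max control and 100% = H-89 kinase-blocked min control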
Plk1 interf – interferes with the Plk1 assay readout, not true inhibition; inhibition (interference), % at 10 µM; Plk1 TR-FRET assay interference, compound added post-reaction; shares compounds with PLK1 kinase inh; 210 tested, under 10 active; AID 756;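 active = both duplicate runs show 50% or greater inhibition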;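 also: 0% = DMSO max control and 100% = H-89 min control inhibited reaction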
PBD redox DR – generates H2O2 by redox cycling, flagging false Plk1 PBD hits; shares compounds with PLK1 PBD inh; redox cycling H2O2 generation, DTT, counter-screen; EC50, µM; 120 tested, under 10 active; AID 876; call rule not given here
Active calls of the source: *; nt = no result given.

SMILES	PLK1 kinase inh	Rev-RRE block	PTPN22 act	PLAP activator	PTPN22 inh 2	PLK1 PBD inh	PBD redox DR	others
Cc1nc(-c2cccnc2)sc1C(N)=O	76*	6	5	0.8	-1	-29	nt	PLK1 confirm=35;Plk1 interf=-53
Nc1cc(-c2ccc(Br)cc2)nn1S(=O)(=O)c1cccc2nsnc12	-2	0	6	1.1	-9	47*	>50
COc1nnc(-c2ccc(C(=O)N3C[C@@H]4C[C@H](C3)c3cccc(=O)n3C4)cc2)c2ccccc12	nt	nt	nt	1.3	nt	nt	nt
CCS(=O)(=O)N1CCC(C(=O)NCc2cccnc2)CC1	-7	1	3	0.9	-4	4	nt
Cn1cc(SCC(=O)Nc2ccc3c(c2)OCCO3)c2ccccc21	4	2	-2	0.8	0	44*	>50
Cc1ccccc1-n1c(C)cc(/C=N/Nc2ccc([N+](=O)[O-])cn2)c1C	-15	33	-10	0.7	10	-17	nt
CCn1ccc(C(=O)Nc2ccc(Cl)cn2)n1	71*	7	nt	1	nt	2	nt	PLK1 confirm=-8;Plk1 interf=-57
CC1CCN(c2ncnc3c2cnn3-c2ccccc2)CC1	75*	11	nt	0.9	nt	-50	nt	PLK1 confirm=-4;Plk1 interf=-54
O=S(=O)(Nc1nc2ccccc2[nH]1)c1ccccc1	14	5	2	1	-5	20	nt
Cc1ccc(-n2c(C)cc(C(=O)OCC(=O)N(C)C3CCS(=O)(=O)C3)c2C)cc1 (stereo not given)	nt	nt	nt	1.4	nt	nt	nt
O=c1[nH]cc(COCc2ccccc2)c(=O)[nH]1	-7	7	6	0.9	-6	46*	>50
COc1ccccc1N(C(C)=O)C1SC(=O)N(c2ccccc2)C1=O (stereo not given)	-13	-2	-1	1.3	-2	1	nt
Cc1cccc(C)c1NC1=NC(=S)N(c2ccccc2)C12CCOC(C)(C)C2 (stereo not given)	-3	2	-13	0.9	13	111*	>50
Cc1nc(CSc2ccc(Cl)cc2)cc(N2CCOCC2)n1	-3	0	-3	1	5	-4	nt
O=C1Nc2ccc([N+](=O)[O-])cc2C1(O)N1CCCCC1 (stereo not given)	-14	3	-8	1	11	57*	>50
COc1cc(OC)cc(C(=O)NCCCN2CCOCC2)c1	-9	4	0	nt	1	53*	>50
CCn1cnc2sc(C(=O)N3CCN(c4ccc(OC)cc4)CC3)c(C)c2c1=O	-5	-2	-4	1.3	4	45*	>50
O=C(CSc1ncn[nH]1)c1ccco1	-3	4	7	nt	-10	-14	nt
N#Cc1c(N)n(CCc2ccc(F)cc2)c2nc3ccccc3nc12	9	24	2	0.9	-2	-2	nt
CCc1nc(Nc2ccccc2)c2oc3ccccc3c2n1	-12	8	0	0.9	5	-21	nt
O=C(O)C1C2C=CC(C2)C1C(=O)Nc1ccc2c(c1)OCCO2 (stereo not given)	-7	6	7	1	-8	7	nt
Cc1ccc(CNC(=O)c2cc3c(=O)n(C)c4ccccc4c3n2C)cc1	-71	3	3	0.5	-6	62*	>50
CCn1c(NC(=O)c2cccs2)nc2ccccc21	1	6	-1	1.5	0	-4	nt
N#CC1=C(N)SC(N)=C(C#N)C1c1c(Cl)cccc1Cl	12	11	3	1.7	-3	-4	nt
CC(OC(=O)c1nn(C)c(=O)c2ccccc12)C(=O)NCc1ccc2c(c1)OCO2 (stereo not given)	-2	1	-3	1.1	1	-14	nt
SMILES	PLK1 kinase inh	Rev-RRE block	PTPN22 act	PLAP activator	PTPN22 inh 2	PLK1 PBD inh	PBD redox DR	others
CCc1noc(C)c1C(=O)N1CCOCC1	-5	0	-12	0.9	9	41*	>50
C=CCNC(=S)NNC(=O)C(CCCC)CC(C)O (stereo not given)	1	-2	3	nt	0	-5	nt
O=C(CCSCCC(=O)NCc1ccccc1)NCc1ccccc1	-4	3	6	0.9	-5	-8	nt
OCC(CO)(CO)N=Cc1cc(Br)ccc1O	-7	3	11	0.7	-13	47*	>50
CC(C)C(=O)NNc1nc2ccccc2s1	-13	3	-2	1	0	5	nt
CN1CCc2c(sc3c2c(=O)n(-c2ccccc2)c2nnc(SCc4ccccc4)n32)C1	nt	nt	nt	1.2	nt	nt	nt
CCOC(=O)c1ccc(NS(=O)(=O)c2ccc3[nH]c(=O)[nH]c3c2)cc1	-10	12	-4	1.2	-4	-2	nt
CN=Cc1c(NC)nc2c(C)cccn2c1=O	1	-1	-4	1	4	22	nt
Cn1c(=O)c2c(ncn2Cc2ccccc2)n(C)c1=O	0	2	-5	nt	4	-10	nt
COc1ccc(OCc2nnc3n2N=C(c2ccc(OC)cc2)CS3)cc1	83*	6	nt	1.4	nt	-21	nt	PLK1 confirm=-2;Plk1 interf=-49
C=CCNC(=O)c1ccc(Cl)cc1Cl	-7	2	3	0.9	-4	18	nt
O=C(O)CCc1ccc(-c2cccs2)n1-c1ccc(C(=O)O)cc1	96*	2	nt	1.2	nt	-24	nt	PLK1 confirm=1;Plk1 interf=-46
CCCCCC(C)n1[nH]c(=O)c2c(C)cc(C)nc21 (stereo not given)	86*	2	nt	1.3	nt	12	nt	PLK1 confirm=2;Plk1 interf=-48
CC(C)N(Cc1cc2ccccc2[nH]c1=O)C(=O)c1cccnc1	-9	4	7	0.8	-10	35*	>50
CC(C)(C)c1ccc(C(=O)N2CCC(C(=O)NCC3CCCO3)CC2)cc1 (stereo not given)	3	6	2	1.4	-2	17	nt
O=C(CCN1C(=O)c2ccccc2C1=O)N1CCN(C2c3ccccc3-c3ccccc32)CC1	-7	1	-16	1.5	21	-7	nt
Cc1ccc(NC(=O)CSc2nc3ccccc3c(=O)n2CCCC(=O)N2CCCC2)cc1	-11	0	-4	1	1	32	nt
CCOC(=O)c1c(-c2ccncc2)csc1N	70*	7	2	0.9	-3	7	nt	PLK1 confirm=66*;Plk1 interf=-49
COc1ccc(NC(=O)CN2CCN(C3c4ccccc4-c4ccccc43)CC2)c(OC)c1	-6	-5	-13	1.6	13	-34	nt
CCOC(=O)c1ccc(NC(=S)NCCCN2CCCCC2)cc1	113*	-7	0	0.9	5	-17	nt	PLK1 confirm=-3;Plk1 interf=-49
O=C1C(C2=C(O)c3ccccc3C2=O)=Nc2ccccc21	23	13	12	1.1	-14	66*	29*
CCOC(=O)c1c2c(n(C)c1C)C(=O)C(=O)c1ccc(Br)cc1-2	-5	4	-7	nt	7	116*	0.61*
CC(=O)N1CCN(c2ccc(NCc3ccc(C)s3)cc2)CC1	77*	-1	nt	1.6	nt	-9	nt	PLK1 confirm=-1;Plk1 interf=-59
